Data as given in ChEMBL document CHEMBL1629485, “Lead identification of conformationally restricted β-lactam type combretastatin analogues: synthesis, antiproliferative activity and tubulin targeting effects” (Eur J Med Chem, 2010).

Key:
MDA-MB-231 [1] = assay: Cytotoxicity against estrogen receptor deficient human MDA-MB-231 cells assessed as LDH release at 10 uM; format: functional
Method in brief: (§1)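 After compound treatment, LDH was measured with a commercial LDH kit. Result is % cell lysis at 10 μM compound.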

MCF7 [2] = assay: Cytotoxicity against human MCF7 cells expressing estrogen receptor assessed as LDH release at 10 uM; format: functional; method in brief: as §1
MCF7 [3] = assay: Antiproliferative activity against human MCF7 cells expressing estrogen receptor after 72 hrs by MTT assay; format: functional, cell-based; conditions: MCF7, 72 h
MDA-MB-231 [4] = assay: Antiproliferative activity against estrogen receptor deficient human MDA-MB-231 cells after 72 hrs by MTT assay; format: functional, cell-based; conditions: MDA-MB-231, 72 h
Method in brief: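 MCF-7 grown in Eagle's MEM with 10% FBS, 2 mM L-glutamine, penicillin/streptomycin and 1% non-essential amino acids; MDA-MB-231 grown in DMEM with 10% FBS, 2 mM L-glutamine and penicillin/streptomycin. Seeded at 2.5 × 10⁴ cells/mL, 24 h at 37 °C. Ethanol-stock compound, 1 nM–100 μM, 72 h, ethanol 1% v/v vehicle. MTT at 1 mg/mL final, 2 h dark, 37 °C, DMSO solubilised. Viability vs untreated control. IC50 is mean of three experiments in triplicate.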

SMILES | IC50 (MCF7 [3]) [nM] | IC50 (MDA-MB-231 [4]) [nM] | Activity (MDA-MB-231 [1]) [%] | Activity (MCF7 [2]) [%]
COc1cc(N2C(=O)CC2c2ccc(F)cc2)cc(OC)c1OC (configuration not stated) | 26000 | 26000 | 6.3 | 0
COc1ccc(/C=C\c2cc(OC)c(OC)c(OC)c2)cc1O [COMBRETASTATIN A4] |  |  | 4.3 | 5.6
COc1ccc(C2CC(=S)N2c2cc(OC)c(OC)c(OC)c2)cc1 (configuration not stated) | 1120 | 4500 | 3 | 16
COc1cc(C2CC(=O)N2c2cc(OC)c(OC)c(OC)c2)cc(OC)c1OC (configuration not stated) | 168000 | 94400 | 0 | 1.9
COc1cc(N2C(=O)CC2c2ccc(OC)c(OC)c2OC)cc(OC)c1OC (configuration not stated) | 310 | 2830 | 9 | 8
COc1ccc(C2N(c3cc(OC)c(OC)c(OC)c3)C(=O)C2(C)C)cc1 (configuration not stated) | 265 | 1150 | 16 | 12
COc1ccc(N2C(=O)CC2c2cc(OC)c(OC)c(OC)c2)cc1O (configuration not stated) | 250 | 270 | 6.6 | 2.3
COc1cc(OC)c(C2CC(=O)N2c2cc(OC)c(OC)c(OC)c2)cc1OC (configuration not stated) | 63700 | 38500 | 0 | 2.2
COc1ccc(C2CC(=O)N2c2cc(OC)c(OC)c(OC)c2)cc1 (configuration not stated) | 39 | 210 | 1.1 | 1.5
COc1ccc(C2C(C)C(=S)N2c2cc(OC)c(OC)c(OC)c2)cc1 (configuration not stated) | 890 | 9260 | 5.1 | 3.2
COc1ccc(C2N(c3cc(OC)c(OC)c(OC)c3)C(=S)C2(C)C)cc1 (configuration not stated) | 350 | 1330 | 8 | 5.5
COc1cc(N2C(=O)CC2c2cccs2)cc(OC)c1OC (configuration not stated) | 21600 | 34500 | 15 | 20
COc1ccc(N2C(=O)C(C)(C)C2c2cc(OC)c(OC)c(OC)c2)cc1O (configuration not stated) | 4040 | 3190 | 12.1 | 11.5
COc1ccc2cc(C3CC(=O)N3c3cc(OC)c(OC)c(OC)c3)ccc2c1 (configuration not stated) | 1510 | 13200 | 18 | 13.5

Further lines, with some results ahead:

IC50 (MCF7 [3]) [nM] | IC50 (MDA-MB-231 [4]) [nM] | SMILES | Activity (MDA-MB-231 [1]) [%] | Activity (MCF7 [2]) [%]
47 | 127 | COc1ccc(C2C(C)C(=O)N2c2cc(OC)c(OC)c(OC)c2)cc1 (configuration not stated) | 4.5 | 5.7
2960 | 13000 | COc1ccc(N2C(=O)C(C)C2c2cc(OC)c(OC)c(OC)c2)cc1O (configuration not stated) | 0 | 17
10 | 47 | COc1ccc(C2C(C)C(=O)N2c2cc(OC)c(OC)c(OC)c2)cc1O (configuration not stated) | 25 | 15
1640 | 970 | COc1ccc(C2CC(=O)N2c2cc(OC)c(OC)c(OC)c2)cc1OC (configuration not stated) | 15 | 5
130 | 1670 | COc1ccc(C2N(c3cc(OC)c(OC)c(OC)c3)C(=O)C2(C)C)cc1O (configuration not stated) | 20 | 12
2960 | 8840 | COc1ccc(C2C(C)C(=O)N2c2cc(OC)c(OC)c(OC)c2)cc1OC (configuration not stated) | 6.1 | 7.5
344 | 1460 | COc1ccc(C2N(c3cc(OC)c(OC)c(OC)c3)C(=O)C2(C)C)cc1OC (configuration not stated) | 12 | 14
